In brackets after ≈: the same amount, converted by molar mass. Activity calls are given as the source filed them. The calls are words filed in the database; no cut-off is given here.
Legend:
[1] = test system: Staphylococcus aureus; test: Antimicrobial activity against Staphylococcus aureus at 5 ug after 24 hrs by disk diffusion method; format: functional; details: read-out: IZ
Method in brief: (§1)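 Inoculum made in 0.85% saline against McFarland standard, swabbed evenly onto nutrient agar; sterile filter-paper discs set equidistant and loaded with equal volumes of drug at varying amounts; zone of inhibition measured after 24 h at 37 °C; ciprofloxacin reference.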

[2] = test system: Klebsiella pneumoniae; test: Antimicrobial activity against Klebsiella pneumoniae at 20 ug after 24 hrs by disk diffusion method; format: functional; details: read-out: IZ; method in brief: as §1
[3] = test system: Pseudomonas aeruginosa; test: Antimicrobial activity against Pseudomonas aeruginosa by broth microdilution assay; format: functional
Method in brief: (§2)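 Broth microdilution per NCCLS 1997 in 96-well plate; final inoculum 10^5 cfu/mL; incubated 35.7 °C in air 18–20 h; MIC read as lowest concentration with no visible growth.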

[4] = test system: Escherichia coli; test: Antimicrobial activity against Escherichia coli at 5 ug after 24 hrs by disk diffusion method; format: functional; details: read-out: IZ; method in brief: as §1
[5] = test system: Salmonella typhimurium; test: Antimicrobial activity against Salmonella Typhimurium at 5 ug after 24 hrs by disk diffusion method; format: functional, Salmonella enterica subsp. enterica serovar Typhimurium; details: Salmonella enterica, read-out: IZ; method in brief: as §1
[6] = test system: Escherichia coli; test: Antimicrobial activity against Escherichia coli at 25 ug after 24 hrs by disk diffusion method; format: functional; details: read-out: IZ; method in brief: as §1
[7] = test system: Klebsiella pneumoniae; test: Antimicrobial activity against Klebsiella pneumoniae at 10 ug after 24 hrs by disk diffusion method; format: functional; details: read-out: IZ; method in brief: as §1
[8] = test system: Escherichia coli; test: Antimicrobial activity against Escherichia coli by broth microdilution assay; format: functional; method in brief: as §2
[9] = test system: Staphylococcus aureus; test: Antimicrobial activity against Staphylococcus aureus at 25 ug after 24 hrs by disk diffusion method; format: functional; details: read-out: IZ; method in brief: as §1
[10] = test system: Staphylococcus aureus; test: Antimicrobial activity against Staphylococcus aureus by broth microdilution assay; format: functional; method in brief: as §2
[11] = test system: Pseudomonas aeruginosa; test: Antimicrobial activity against Pseudomonas aeruginosa at 10 ug after 24 hrs by disk diffusion method; format: functional; details: read-out: IZ; method in brief: as §1
[12] = test system: Klebsiella pneumoniae; test: Antimicrobial activity against Klebsiella pneumoniae by broth microdilution assay; format: functional; method in brief: as §2
[13] = test system: Klebsiella pneumoniae; test: Antimicrobial activity against Klebsiella pneumoniae at 15 ug after 24 hrs by disk diffusion method; format: functional; details: read-out: IZ; method in brief: as §1
[14] = Inhibition of DNA gyrase assessed as pBR322 DNA relaxation at 5 uM
Method in brief: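 Relaxation without ATP: gyrase (60 nM) with supercoiled pBR322 DNA (6 nM) and drug at […] for 1 h at 37 °C; relaxation judged by gel. Ciprofloxacin, novobiocin and nalidixic acid comparators.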

[15] = Inhibition of DNA gyrase assessed as conversion of relaxed pBR322 to supercoiled form
Method in brief: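 Supercoiling in 15 µL reactions: gyrase assay buffer, 150 ng relaxed pBR322, 2–3 µL purified DNA gyrase, 3 h at 37 °C (E. coli); stopped with 50% glycerol/0.25% bromophenol blue; 1% agarose in 1× TBE pH 8.3, 90 V 3 h; ethidium bromide stain; supercoiled band brightness by densitometry. Ciprofloxacin comparator.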

[16] = test system: Salmonella typhimurium; test: Antimicrobial activity against Salmonella Typhimurium at 15 ug after 24 hrs by disk diffusion method; format: functional, Salmonella enterica subsp. enterica serovar Typhimurium; details: Salmonella enterica, read-out: IZ; method in brief: as §1
[17] = test system: Pseudomonas aeruginosa; test: Antimicrobial activity against Pseudomonas aeruginosa at 25 ug after 24 hrs by disk diffusion method; format: functional; details: read-out: IZ; method in brief: as §1
[18] = test system: Staphylococcus aureus; test: Antimicrobial activity against Staphylococcus aureus at 20 ug after 24 hrs by disk diffusion method; format: functional; details: read-out: IZ; method in brief: as §1
[19] = test system: Salmonella typhimurium; test: Antimicrobial activity against Salmonella Typhimurium at 20 ug after 24 hrs by disk diffusion method; format: functional, Salmonella enterica subsp. enterica serovar Typhimurium; details: Salmonella enterica, read-out: IZ; method in brief: as §1
[20] = test system: Salmonella typhi; test: Antimicrobial activity against Salmonella typhi by broth microdilution assay; format: functional, Salmonella enterica subsp. enterica serovar Typhi; details: Salmonella enterica
Method in brief: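 Broth microdilution in 96-well plates following the NCCLS 1997 protocol. Final inoculum was 10^5 cfu/mL, with a control organism run alongside. Plates were incubated at 35.7 °C in air for 18–20 h. MIC is the lowest concentration with no visible growth.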

[21] = test system: Bacillus subtilis; test: Antimicrobial activity against Bacillus subtilis at 25 ug after 24 hrs by disk diffusion method; format: functional; details: read-out: IZ; method in brief: as §1
[22] = test system: Staphylococcus aureus; test: Antimicrobial activity against Staphylococcus aureus at 15 ug after 24 hrs by disk diffusion method; format: functional; details: read-out: IZ; method in brief: as §1
[23] = test system: Klebsiella pneumoniae; test: Antimicrobial activity against Klebsiella pneumoniae at 25 ug after 24 hrs by disk diffusion method; format: functional; details: read-out: IZ; method in brief: as §1
[24] = test system: Bacillus subtilis; test: Antimicrobial activity against Bacillus subtilis at 20 ug after 24 hrs by disk diffusion method; format: functional; details: read-out: IZ; method in brief: as §1
[25] = test system: Pseudomonas aeruginosa; test: Antimicrobial activity against Pseudomonas aeruginosa at 5 ug after 24 hrs by disk diffusion method; format: functional; details: read-out: IZ; method in brief: as §1
[26] = test system: Bacillus subtilis; test: Antimicrobial activity against Bacillus subtilis by broth microdilution assay; format: functional; method in brief: as §2
[27] = test system: Salmonella typhimurium; test: Antimicrobial activity against Salmonella Typhimurium at 25 ug after 24 hrs by disk diffusion method; format: functional, Salmonella enterica subsp. enterica serovar Typhimurium; details: Salmonella enterica, read-out: IZ; method in brief: as §1
[28] = test system: Escherichia coli; test: Antimicrobial activity against Escherichia coli at 15 ug after 24 hrs by disk diffusion method; format: functional; details: read-out: IZ; method in brief: as §1
[29] = test system: Bacillus subtilis; test: Antimicrobial activity against Bacillus subtilis at 15 ug after 24 hrs by disk diffusion method; format: functional; details: read-out: IZ; method in brief: as §1
[30] = test system: Escherichia coli; test: Antimicrobial activity against Escherichia coli at 20 ug after 24 hrs by disk diffusion method; format: functional; details: read-out: IZ; method in brief: as §1
[31] = test system: Bacillus subtilis; test: Antimicrobial activity against Bacillus subtilis at 10 ug after 24 hrs by disk diffusion method; format: functional; details: read-out: IZ; method in brief: as §1
[32] = test system: Escherichia coli; test: Antimicrobial activity against Escherichia coli at 10 ug after 24 hrs by disk diffusion method; format: functional; details: read-out: IZ; method in brief: as §1
[33] = test system: Pseudomonas aeruginosa; test: Antimicrobial activity against Pseudomonas aeruginosa at 15 ug after 24 hrs by disk diffusion method; format: functional; details: read-out: IZ; method in brief: as §1
[34] = test system: Pseudomonas aeruginosa; test: Antimicrobial activity against Pseudomonas aeruginosa at 20 ug after 24 hrs by disk diffusion method; format: functional; details: read-out: IZ; method in brief: as §1
[35] = test system: Klebsiella pneumoniae; test: Antimicrobial activity against Klebsiella pneumoniae at 5 ug after 24 hrs by disk diffusion method; format: functional; details: read-out: IZ; method in brief: as §1
[36] = test system: Escherichia coli; test: Inhibition of DNA gyrase gene expression in Escherichia coli assessed as decrease in band intensity by RT-PCR amplification
Method in brief: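 E. coli treated with drug; total RNA from cells sampled up to 24 h; 2 µg RNA to cDNA with MMLV reverse transcriptase; gyrase gene PCR (94 °C 4 min initial denaturation, 72 °C 7 min final extension); products on agarose gel, band intensity normalized to GAPDH; untreated cells as negative control.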

[37] = test system: Staphylococcus aureus; test: Antimicrobial activity against Staphylococcus aureus at 10 ug after 24 hrs by disk diffusion method; format: functional; details: read-out: IZ; method in brief: as §1
[38] = test system: Salmonella typhimurium; test: Antimicrobial activity against Salmonella Typhimurium at 10 ug after 24 hrs by disk diffusion method; format: functional, Salmonella enterica subsp. enterica serovar Typhimurium; details: Salmonella enterica, read-out: IZ; method in brief: as §1
[39] = Inhibition of DNA gyrase assessed as pBR322 DNA relaxation at 2.5 uM
Method in brief: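 Gyrase (60 nM) was incubated with supercoiled pBR322 DNA (6 nM) and increasing compound concentrations (0, 0.1, 0.25, 0.5, 2.5) without ATP for 1 h at 37 °C. Relaxation of the supercoiled DNA was evaluated.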

COc1ccc2c(c1)C(c1ccccc1)[C@@H]1Cn3cccc3[C@@H]1N2 (stereo partly drawn)
zone of inhibition at 5 µg/disc [1]: 20 mm | zone of inhibition at 20 µg/disc [2]: 24 mm | MIC50 [3]: 0.125 µg/mL (≈ 0.395 µM) | MIC90 [3]: 1 µg/mL (≈ 3.16 µM) | zone of inhibition at 5 µg/disc [4]: 12 mm | zone of inhibition at 5 µg/disc [5]: 10 mm | zone of inhibition at 25 µg/disc [6]: 23 mm | zone of inhibition at 10 µg/disc [7]: 14 mm | MIC50 [8]: 0.125 µg/mL (≈ 0.395 µM) | MIC90 [8]: 0.25 µg/mL (≈ 0.79 µM) | zone of inhibition at 25 µg/disc [9]: 36 mm | MIC50 [10]: 0.5 µg/mL (≈ 1.58 µM) | MIC90 [10]: 0.5 µg/mL (≈ 1.58 µM) | zone of inhibition at 10 µg/disc [11]: 26 mm | MIC50 [12]: 0.25 µg/mL (≈ 0.79 µM) | MIC90 [12]: 2 µg/mL (≈ 6.32 µM) | zone of inhibition at 15 µg/disc [13]: 16 mm | Activity [14]: inactive | Activity [15]: Active | zone of inhibition at 15 µg/disc [16]: 18 mm | zone of inhibition at 25 µg/disc [17]: 36 mm | zone of inhibition at 20 µg/disc [18]: 30 mm | zone of inhibition at 20 µg/disc [19]: 22 mm | MIC50 [20]: 0.06 µg/mL (≈ 0.19 µM) | MIC90 [20]: 0.15 µg/mL (≈ 0.474 µM) | zone of inhibition at 25 µg/disc [21]: 11 mm | zone of inhibition at 15 µg/disc [22]: 26 mm | zone of inhibition at 25 µg/disc [23]: 26 mm | zone of inhibition at 20 µg/disc [24]: 10 mm | zone of inhibition at 5 µg/disc [25]: 24 mm | MIC50 [26]: 0.3 µg/mL (≈ 0.948 µM) | MIC90 [26]: 2 µg/mL (≈ 6.32 µM) | zone of inhibition at 25 µg/disc [27]: 24 mm | zone of inhibition at 15 µg/disc [28]: 16 mm | zone of inhibition at 15 µg/disc [29]: 9 mm | zone of inhibition at 20 µg/disc [30]: 22 mm | zone of inhibition at 10 µg/disc [31]: 8 mm | zone of inhibition at 10 µg/disc [32]: 14 mm | zone of inhibition at 15 µg/disc [33]: 28 mm | zone of inhibition at 20 µg/disc [34]: 34 mm | zone of inhibition at 5 µg/disc [35]: 10 mm | Activity [36]: Active | zone of inhibition at 10 µg/disc [37]: 24 mm | zone of inhibition at 10 µg/disc [38]: 16 mm

CCn1cc(C(=O)O)c(=O)c2ccc(C)nc21
Activity [15]: Active | Activity [39]: Active

O=C1c2ccccc2C(=O)C12Nc1ccc(Br)cc1[C@H]1OCCC[C@H]12
zone of inhibition at 5 µg/disc [1]: 8 mm | zone of inhibition at 20 µg/disc [2]: 14 mm | MIC50 [3]: 1 µg/mL (≈ 2.51 µM) | MIC90 [3]: 8 µg/mL (≈ 20.1 µM) | zone of inhibition at 5 µg/disc [4]: 8 mm | zone of inhibition at 5 µg/disc [5]: 8 mm | zone of inhibition at 25 µg/disc [6]: 13 mm | zone of inhibition at 10 µg/disc [7]: 10 mm | MIC50 [8]: 2 µg/mL (≈ 5.02 µM) | MIC90 [8]: 4 µg/mL (≈ 10 µM) | zone of inhibition at 25 µg/disc [9]: 14 mm | MIC50 [10]: 64 µg/mL (≈ 161 µM) | MIC90 [10]: 64 µg/mL (≈ 161 µM) | zone of inhibition at 10 µg/disc [11]: 14 mm | MIC50 [12]: 0.25 µg/mL (≈ 0.628 µM) | MIC90 [12]: 4 µg/mL (≈ 10 µM) | zone of inhibition at 15 µg/disc [13]: 13 mm | Activity [14]: inactive | Activity [15]: Active | zone of inhibition at 15 µg/disc [16]: 13 mm | zone of inhibition at 25 µg/disc [17]: 23 mm | zone of inhibition at 20 µg/disc [18]: 12 mm | zone of inhibition at 20 µg/disc [19]: 14 mm | MIC50 [20]: 1.64 µg/mL (≈ 4.12 µM) | MIC90 [20]: 2.5 µg/mL (≈ 6.28 µM) | zone of inhibition at 25 µg/disc [21]: 10 mm | zone of inhibition at 15 µg/disc [22]: 10 mm | zone of inhibition at 25 µg/disc [23]: 16 mm | zone of inhibition at 20 µg/disc [24]: 9 mm | zone of inhibition at 5 µg/disc [25]: 10 mm | MIC50 [26]: 5 µg/mL (≈ 12.6 µM) | MIC90 [26]: 5 µg/mL (≈ 12.6 µM) | zone of inhibition at 25 µg/disc [27]: 16 mm | zone of inhibition at 15 µg/disc [28]: 10 mm | zone of inhibition at 15 µg/disc [29]: 8 mm | zone of inhibition at 20 µg/disc [30]: 12 mm | zone of inhibition at 10 µg/disc [32]: 9 mm | zone of inhibition at 15 µg/disc [33]: 16 mm | zone of inhibition at 20 µg/disc [34]: 20 mm | zone of inhibition at 5 µg/disc [35]: 8 mm | zone of inhibition at 10 µg/disc [37]: 9 mm | zone of inhibition at 10 µg/disc [38]: 10 mm

From ChEMBL document CHEMBL1140876, “Synthesis and antibacterial property of quinolines with potent DNA gyrase activity” (2009)
